BaF3 parental = parental Ba/F3 cell viability inhibition, counter-screen for JAK2V617F inhibitor project, murine pro-B, CellTiter-Glo luminescence; 1.1% of 220,000 active; inhibition, % at 5.6 µM; CellTiter-Glo ATP luminescence;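 active means inhibition above a per-campaign cutoff, the mean inhibition of all tested compounds plus 3 SD, cut at about 27% in these data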;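 further: 0% = DMSO wells and 100% = JAK Inhibitor I control wells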
IEC-6 cytotox = cytotoxicity in IEC-6 intestinal epithelial cells, primary screen, cytotoxicity control for KLF5 inhibitor project, cell-based, luminescence | inhibition, % at 5 µM | IEC-6 cytotoxicity, luminescence viability | 0.78% of 290,000 active | AID 1825, 2009; in the data active means inhibition above about 22%;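 further: 0% = plate median of test compound wells and 100% = cytotoxic reference compound wells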
b-catenin transl = modulators of beta-catenin nuclear translocation, primary screen, imaging, HeLa cells, immunofluorescence, high-content; nuclear translocation activity, % at 5 µM; 0.3% of 190,000 active; AID 1665, 2009;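 active means nuclear translocation activity above 50% at 5 µM, with a well cell count of 50 or more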;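 further: per-cell ratio of nuclear to cytoplasmic median beta-catenin stain intensity; plate controls were DMSO negative control for no effect and GSK-3 inhibitor IX positive control for full effect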
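Test system: human HeLa cell line; Doses: 5 µM primary, 0.02–20 µM confirmation; Incubation: 24 h compound exposure, 37°C; Detection: beta-catenin immunofluorescence imaging with DAPI; Read-out: beta-catenin nuclear/cytoplasmic ratio, % activation.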
MT stabilize HCS = microtubule stabilizers in HeLa cells, primary screen, imaging, high-content imaging. AID 2205, 2009. % tubulin-high responders, % at 10 µM. 0.83% of 200,000 active. HeLa tubulin immunostaining HCS, 24 h; share of cells brighter than vehicle mean+2SD;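 active means plate Z-score above 3 for both tubulin-high and condensed-nucleus cell shares, with cell loss under 80%, at 10 µM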;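 further: anti alpha tubulin signal scored within the nucleus-defined area of each cell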
Ba/F3 V617F tox = reduced viability of JAK2V617F-dependent Ba/F3 cells, primary screen, JAK2V617F inhibitor project, cell-based, Ba/F3 EpoR-JAK2V617F, luminescence. inhibition, % at 5.6 µM. 1.1% of 220,000 active. ATP luminescence. AID 1446, 2008;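 active means inhibition above the campaign mean plus 3 SD over all tested compounds, cut at about 24% in these data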;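 further: cytokine-independent growth of Ba/F3 cells driven by EpoR plus mutant JAK2; 0% = DMSO-treated cells and 100% = JAK inhibitor I control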
APP transl inh = inhibitors of APP translation via 5'UTR reporter, primary screen, APP 5'UTR luciferase, SH-SY5Y cells; SH-SY5Y APP 5'UTR-luciferase reporter, luminescence; inhibition, % at 2 µM; 0.82% of 190,000 active; AID 1285, 2008;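 active means inhibition above a set limit, derived from the sample mean plus 3 SD, cut at about 45% in these data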
* marks the source's active call; other numbers are inactive results; / = not tested or not shown. A selection: hits, their analogues and other compounds. The true share with any hit is near 2.2%.

SMILES	BaF3 parental	IEC-6 cytotox	b-catenin transl	MT stabilize HCS	Ba/F3 V617F tox	APP transl inh
Clc1cccc(Cl)c1COc1ccccc1CNn1cnnc1	4.0	4.0	3.1	22.5*	0.1	-16.1
CCOc1ccc(NC(=O)c2cc3c(C)nc4ccccc4c3o2)cc1	-0.2	1.5	126.0*	17.0*	-3.1	22.8
CCCCCCOc1ccc(OC(=O)c2ccncc2)cc1	32.1*	13.4	-4.0	4.4	44.0*	-2.8
CCCN1CCC(=NNc2ccc(S(=O)(=O)N(CC)CC)cc2[N+](=O)[O-])CC1	10.7	-0.8	111.7*	13.6	2.2	53.3*
O=C1N/C(=N\N=C\c2cccs2)SC1Cc1cccc(Cl)c1 (centres undefined)	3.3	-2.0	24.8	21.6*	-2.3	4.8
NC(N)=N/N=C/c1ccc(OS(=O)(=O)c2ccccc2)cc1	6.8	3.3	24.4	9.2*	4.1	-15.7
CCOc1ccc2[nH]c(=O)c(CN(Cc3ccc(F)cc3)C(=O)c3ccco3)cc2c1	9.4	3.8	-3.7	47.2*	1.4	-9.6
CC(C)(C)NC(=S)N/N=C/c1c(Cl)cccc1Cl	-3.5	-3.3	2.9	/	0.8	/
COc1cccc2c(SCC(=O)N/N=C/c3ccc(O)c(O)c3)cc(C)nc12	7.3	5.3	-4.9	10.2*	2.5	-3.7
CCn1c(=N)n(CC(=O)C(C)(C)C)c2ccccc21	-1.5	-0.3	-3.8	2.4	-5.5	63.9*
Cc1ccc(C(=O)c2cccc(N)c2)cc1C	6.8	2.1	-0.5	2.0	-0.8	49.2*
Cc1cc(C)c(S(=O)(=O)N2CCN(c3ccccc3)CC2)c(C)c1	/	-2.7	/	/	/	/
CCN(CC)c1ccc(/C=N/NC(=O)CCC(=O)NCc2ccccc2)c(O)c1	5.6	1.6	0.0	2.4	-0.7	52.4*
COc1ccc(C(=O)NC(C)c2ccc(-n3ccnc3)cc2)cc1[N+](=O)[O-] (centres undefined)	/	4.2	/	/	/	/
O=C(CSc1ccccc1)Nc1ccc2c(c1)OCCO2	/	-2.5	/	/	/	/
O=C(O)c1ccc(NC2=C(Cl)C(=O)c3ccccc3C2=O)cc1	4.4	5.4	1.6	/	5.3	/
CN1/C(=C\C=Nc2ccc3ccccc3c2)C(C)(C)c2ccccc21	41.8*	13.6	1.1	2.9	47.9*	-15.1
O=c1cc(Nc2ccc3c(c2)OCCO3)[nH]c(=O)n1C1CCCCC1	3.5	2.4	0.3	48.7*	12.3	82.6*
COc1ccc(/C=C(/C(=O)c2cccs2)N2C=CC=CC2=C(C#N)C#N)cc1	-1.2	2.7	0.7	7.3	-3.2	81.9*
CCN1/C(=C/C=C/C=C/c2sc3ccccc3[n+]2CC)Sc2ccccc21	48.2*	4.7	/	95.4	50.9*	82.3*
Cc1nc(C)n(C(C)CNS(=O)(=O)c2ccc(Cl)cc2)n1 (centres undefined)	/	-6.7	/	/	/	/
C#C[C@]1(OC(C)=O)CCC2C3CCC4=CC(=O)CC[C@@H]4C3CC[C@@]21C (some centres undefined)	/	-3.3	/	/	/	/
c1coc(CNc2nc3ccccc3s2)c1	/	-4.9	/	/	/	/
CCCCCCCn1c2c(c(=N)c3ccccc31)CCC2	77.9*	33.6*	-0.3	7.4	98.8*	6.6
c1cn(CCCNC2=NCCCCC2)cn1	90.7*	1.7	-7.0	1.3	1.6	-7.5
SMILES	BaF3 parental	IEC-6 cytotox	b-catenin transl	MT stabilize HCS	Ba/F3 V617F tox	APP transl inh
Cc1nn(-c2ccccc2)c(N)c1N=Nc1cccnc1	5.9	7.5	-2.2	2.1	1.1	-51.1
COc1cc(C(=O)c2c(C)c(CCC#N)n3ccccc23)cc(OC)c1OC	10.9	3.5	61.0*	19.5*	1.7	-30.4
Nc1nnnn1/N=C/c1ccc(O)cc1	4.5	-3.0	-17.5	2.6	-1.0	/
CCOC(=O)C[N+](CC)(CC)CC#Cc1ccccc1	2.4	1.2	-1.1	0.8	-0.1	-5.0
NNC(=O)[C@H](Cc1ccccc1)NC(=O)Nc1ccc2c(c1)OCCO2	-6.9	-4.7	-0.1	/	-2.5	/
O=C1CC(c2ccccc2)CC(O)=C1C=Nc1ccccc1Cl (centres undefined)	3.1	-1.2	7.6	2.9	-4.4	-6.1
COc1ccc(N2CCN(c3nccs3)CC2)cc1	/	3.8	/	/	/	/
Cc1ccc(S(=O)(=O)NCc2ccc(C(=O)NC3CCCCC3)cc2)cc1	/	-4.8	/	/	/	/
C(=C\c1ccccc1)/CSc1nc2ncccc2[nH]1	-2.7	2.1	0.8	/	-2.2	/
Cc1cccc(CSC(Nc2ccc(F)cc2)=C(C#N)C#N)c1	7.0	13.3	-3.8	2.5	0.4	47.7*
O=C(O)COc1ccc(-c2nccc(-c3ccccn3)n2)cc1	-0.8	-1.8	0.3	3.5	-2.8	62.7*
N#CC1(c2ccccc2)CCN(S(=O)(=O)c2ccc(OC(F)(F)F)cc2)CC1	/	5.0	/	/	/	/
C#CCn1cc(/C=N/NC(=O)c2cc3ccccc3o2)c2ccccc21	2.6	2.4	2.5	27.3*	-2.1	-4.3
CCCCC(Nc1ncnc2ccccc12)C(=O)O (centres undefined)	4.3	-0.2	-7.6	2.6	-1.6	-3.4
CC(CN1CCCCC1)OC(=O)c1ccc(Cl)cc1 (centres undefined)	-1.9	0.3	-0.2	1.6	-1.1	10.1
Cc1ccc(N(C)S(=O)(=O)c2c(C)noc2/C=C/N(C)C)cc1	/	0.4	/	/	/	/
Cc1c(C(=O)Nc2cccc([N+](=O)[O-])c2)cnn1-c1ccccc1	/	-2.9	/	/	/	/
Cc1ccc(-c2csc(NC(=O)c3ccc(C)o3)n2)cc1	5.0	-6.7	/	3.5	1.7	-12.9
CCc1ccc(CNC(=O)C2CC(=O)N(C3CCCC3)C2)cc1 (centres undefined)	/	-0.6	/	/	/	/
CCOC(=O)c1c(NC(=O)C[n+]2ccc(N(C)C)cc2)sc(C)c1C	35.0*	7.5	0.5	4.6	29.3*	-15.3
COc1ccc(S(=O)(=O)N2CCC(C(=O)NCCCc3ccccc3)CC2)cc1	/	-7.1	/	/	/	/
COc1ccccc1NC(=O)N(Cc1cc2cc(OC)c(OC)cc2[nH]c1=O)CC1CCCO1 (centres undefined)	10.0	-0.8	-8.1	1.2	2.1	2.1

Assay outcomes: PubChem BioAssay, several laboratories
